{"source": "paper PMC3683571", "about": "(Journal of the American Chemical Society, 2013)", "key": {"PSMA": {"target": "PSMA (Homo sapiens, UniProt Q04609)", "sequence (Q04609 whole entry)": "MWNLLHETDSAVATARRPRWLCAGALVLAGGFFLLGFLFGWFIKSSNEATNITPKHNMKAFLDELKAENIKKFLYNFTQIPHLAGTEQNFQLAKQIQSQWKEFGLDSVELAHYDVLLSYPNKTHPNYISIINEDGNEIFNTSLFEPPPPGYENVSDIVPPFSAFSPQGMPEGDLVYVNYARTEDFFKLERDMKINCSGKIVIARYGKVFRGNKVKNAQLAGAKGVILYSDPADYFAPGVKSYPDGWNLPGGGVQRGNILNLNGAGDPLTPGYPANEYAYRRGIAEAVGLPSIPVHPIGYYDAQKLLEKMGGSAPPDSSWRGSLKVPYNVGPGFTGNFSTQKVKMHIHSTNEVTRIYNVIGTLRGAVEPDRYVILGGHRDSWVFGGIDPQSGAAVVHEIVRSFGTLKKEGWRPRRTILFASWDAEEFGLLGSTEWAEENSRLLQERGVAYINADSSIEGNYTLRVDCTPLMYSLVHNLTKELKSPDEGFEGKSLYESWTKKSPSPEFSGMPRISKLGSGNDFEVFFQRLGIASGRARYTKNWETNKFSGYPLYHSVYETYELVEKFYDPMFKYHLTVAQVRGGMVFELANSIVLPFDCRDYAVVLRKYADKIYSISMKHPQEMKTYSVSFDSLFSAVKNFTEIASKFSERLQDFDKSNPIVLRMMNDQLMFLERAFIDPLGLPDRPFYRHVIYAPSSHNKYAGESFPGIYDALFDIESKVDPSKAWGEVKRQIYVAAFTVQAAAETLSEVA", "experiment": "Biosensing", "assay_type": "binding", "outline": "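Virus-PEDOT films, with ligand-displaying phage either unwrapped or wrapped with a chemically synthesized ligand wrapper, were exposed to a series of PSMA dimer concentrations. The read-out was relative impedance change (ΔR/Ro) versus frequency, with noise taken as the SD of five impedance measurements. Controls were films with control phage, ligand-free films, and films with wrapper alone; transferrin receptor served as a specificity target. Kd, Hill n and LOD came from Hill fits.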"}, "PSMA monomer": {"test_system": "PSMA monomer", "experiment": "Phage-based ELISA, binding to PSMA monomer", "conditions": "Figure 1, standard error (n = 3)"}, "[1]": {"conditions": "in previous studies, no reference given; cited from earlier work"}, "PSMA dimer": {"test_system": "PSMA dimer", "experiment": "Phage-based ELISA, binding to PSMA dimer", "conditions": "as shown in Figure 1"}}, "note": "Entries after “also recorded” stand apart in the source; their conditions may differ."}
{"sequence": "SECVEVFQNSCDW [phage-2]", "values": [{"measurement": "LOD (calculated)", "setting": "PSMA; PBF, defined as 3x over background signal, calculated from line fits to the data in Figure 4F", "result": 6, "unit": "nM"}, {"measurement": "cooperative binding", "setting": "PSMA; from n-values obtained >1, Hill fit, PBF", "result": "can access cooperative binding"}, {"measurement": "binding to the PSMA monomer (ELISA)", "setting": "PSMA monomer", "result": "Neither phage-displayed ligand binds with significant affinity to the PSMA monomer"}]}
{"sequence": "CALCEFLG [phage-1]", "values": [{"measurement": "binding to the PSMA monomer (ELISA)", "setting": "PSMA monomer", "result": "Neither phage-displayed ligand binds with significant affinity to the PSMA monomer"}]}
{"sequence": "SECVEVFQNSCDW [compound 2]", "values": [{"measurement": "solubility in water", "setting": "[1]", "result": "limited solubility in water"}]}
{"sequence": "CALCEFLG [compound 1]", "values": [{"measurement": "solubility in water", "setting": "[1]", "result": "limited solubility in water"}, {"measurement": "apparent affinity for PSMA, peptide 1 versus peptide 2", "setting": "PSMA dimer", "result": "much lower apparent affinity for PSMA than peptide 2"}]}
{"sequence": "CALCEFLG [KCS-1]", "values": [{"measurement": "binding to PSMA / change in impedance, negative controls", "setting": "PSMA; EIS, PBF-Tween buffer, PEDOT films", "result": "no significant binding to PSMA; also recorded: negligible change in impedance caused by the wrapper"}]}
